Test results from ChEMBL document CHEMBL3352487, “Synthesis, antibacterial activity, and biological evaluation of formyl hydroxyamino derivatives as novel potent peptide deformylase inhibitors against drug-resistant bacteria” (Eur J Med Chem, 2014).
Converted amounts (≈) assume the structure as drawn.

Legend:
Staphylococcus aureus [1] = assay: Antimicrobial activity against Staphylococcus aureus MRSA08-12 in peritonitis mouse model assessed as mortality of host at 10 mg/kg, iv as single dose relative to control; format: functional
Summary of the method: (§1)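 Outbred KM mice (20–25 g) infected i.p. with a 90–100% lethal dose (5 × 10^7 CFU/mL) in 0.5 mL brain heart infusion broth with 5% mucin. Single i.v. dose of 1.25–20 mg/kg in 20% DMSO, 0.1 mL. Ten mice per dose; daily monitoring for 14 days; ED50 from cumulative mortality by Bliss's method.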

Staphylococcus aureus [2] = assay: Antimicrobial activity against Staphylococcus aureus MRSA08-12 in peritonitis mouse model assessed as mortality of host at 5 mg/kg, iv as single dose relative to control; format: functional; summary of the method: as §1
[3] = Fraction unbound in CD1 mouse plasma at 2 uM by equilibrium dialysis; format: ADME, cell-free
Summary of the method: (§2)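 Pooled CD-1 mouse plasma spiked to 2 µM final, equilibrium dialysis in triplicate against 100 mM PBS pH 7.4, 4 h at 37 °C with rotation; matrix-matched samples acetonitrile-precipitated, LC-MS/MS with internal standards. Unbound = free/total ×100; recovery = (free+total)/pre-dialysis ×100.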

[4] = Protein binding in CD1 mouse plasma at 2 uM by equilibrium dialysis; format: ADME, cell-free; details: read-out: PPB (converted)
[5] = Drug recovery in CD1 mouse plasma at 2 uM by equilibrium dialysis; format: ADME, cell-free; details: read-out: Drug recovery; summary of the method: as §2
Mus musculus [6] = assay: Acute toxicity in KM mouse assessed as abnormal behaviour at 100 mg/kg, iv measured for 14 days; format: organism-based; parameters: dose 100 mg/kg, route intravenous; details: in vivo, 336 h
Summary of the method: (§3)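 Outbred KM mice (SPF, 20–25 g; nine male, ten female) given a single tail-vein injection of 100 or 250 mg/kg in PBS pH 6.5 with 20% DMSO over about 60 s. Behaviour, weight, coat colour, anal temperature, food and water intake, and urine and stool weight followed for 14 days. On day 14, gross necropsy of skin, lungs, heart, liver, kidneys and spleen.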

Mus musculus [7] = assay: Acute toxicity in KM mouse assessed as skin abnormality at 250 mg/kg, iv measured for 14 days by necropsy; format: organism-based; parameters: dose 250 mg/kg, route intravenous; details: in vivo, 336 h; summary of the method: as §3
Mus musculus [8] = assay: Acute toxicity in KM mouse assessed as lung abnormality at 250 mg/kg, iv measured for 14 days by necropsy; format: organism-based; parameters: dose 250 mg/kg, route intravenous; details: in vivo, 336 h; summary of the method: as §3
Mus musculus [9] = assay: Acute toxicity in KM mouse assessed as liver abnormality at 250 mg/kg, iv measured for 14 days by necropsy; format: organism-based; parameters: dose 250 mg/kg, route intravenous; details: in vivo, 336 h; summary of the method: as §3
Mus musculus [10] = assay: Acute toxicity in KM mouse assessed as spleen abnormality at 250 mg/kg, iv measured for 14 days by necropsy; format: organism-based; parameters: dose 250 mg/kg, route intravenous; details: in vivo, 336 h; summary of the method: as §3
Staphylococcus aureus [11] = assay: Antimicrobial activity against methicillin-resistant Staphylococcus aureus after 24 hrs by broth microdilution method; format: functional
Summary of the method: (§4)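 Broth microdilution following NCCLS M7-A4, using ATCC strains and clinical isolates from a provincial hospital.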

[12] = tested on: Staphylococcus epidermidis; assay: Antimicrobial activity against Staphylococcus epidermidis after 24 hrs by broth microdilution method; format: functional
Summary of the method: (§5)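 Broth microdilution following NCCLS M7-A4; ATCC strains and clinical isolates from a provincial hospital.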

Escherichia coli [13] = assay: Antimicrobial activity against Escherichia coli isolate 1 after 24 hrs by broth microdilution method; format: functional; details: isolate 1, 24 h; summary of the method: as §5
Staphylococcus aureus [14] = assay: Antimicrobial activity against Staphylococcus aureus OXFORD after 24 hrs by broth microdilution method; format: functional; summary of the method: as §4
Enterococcus faecium = assay: Antimicrobial activity against Enterococcus faecium X7501 after 24 hrs by broth microdilution method; format: functional; details: X7501, 24 h; summary of the method: as §5
Haemophilus influenzae = assay: Antimicrobial activity against AcrA-deficient Haemophilus influenzae H128 after 24 hrs by broth microdilution method; format: functional; details: H128, 24 h; summary of the method: as §5
Streptococcus pneumoniae [15] = assay: Antimicrobial activity against Streptococcus pneumoniae N1387 after 24 hrs by broth microdilution method; format: functional; details: N1387, 24 h; summary of the method: as §5
Streptococcus pneumoniae [16] = assay: Antimicrobial activity against Streptococcus pneumoniae ERY2 after 24 hrs by broth microdilution method; format: functional; details: ERY2, 24 h; summary of the method: as §5
Escherichia coli [17] = assay: Antimicrobial activity against Escherichia coli isolate 3 after 24 hrs by broth microdilution method; format: functional; details: isolate 3, 24 h; summary of the method: as §5
Streptococcus pyogenes = assay: Antimicrobial activity against Streptococcus pyogenes 1308007P after 24 hrs by broth microdilution method; format: functional; summary of the method: as §5
Staphylococcus aureus [18] = assay: Antimicrobial activity against Staphylococcus aureus isolate CL 939 after 24 hrs by broth microdilution method; format: functional; details: isolate CL 939, 24 h; summary of the method: as §4
Staphylococcus aureus [19] = assay: Antimicrobial activity against Staphylococcus aureus isolate MILES HALL after 24 hrs by broth microdilution method; format: functional; summary of the method: as §4
Staphylococcus aureus [20] = assay: Antimicrobial activity against Staphylococcus aureus isolate RN4220 pmz1 after 24 hrs by broth microdilution method; format: functional; details: isolate RN4220 pmz1, 24 h; summary of the method: as §4
Staphylococcus aureus [21] = assay: Antimicrobial activity against Staphylococcus aureus isolate CL 1033 after 24 hrs by broth microdilution method; format: functional; details: isolate CL 1033, 24 h; summary of the method: as §5
Staphylococcus aureus [22] = assay: Antimicrobial activity against Staphylococcus aureus isolate NEQAS 4026 after 24 hrs by broth microdilution method; format: functional; details: isolate NEQAS 4026, 24 h; summary of the method: as §5
Staphylococcus aureus [23] = assay: Antimicrobial activity against Staphylococcus aureus isolate RN1024 after 24 hrs by broth microdilution method; format: functional; details: isolate RN1024, 24 h; summary of the method: as §4
Staphylococcus aureus [24] = assay: Antimicrobial activity against Staphylococcus aureus isolate 306 after 24 hrs by broth microdilution method; format: functional; details: isolate 306, 24 h; summary of the method: as §5
Staphylococcus aureus [25] = assay: Antimicrobial activity against Staphylococcus aureus isolate 929003 after 24 hrs by broth microdilution method; format: functional; details: isolate 929003, 24 h; summary of the method: as §5
Staphylococcus aureus [26] = assay: Antimicrobial activity against Staphylococcus aureus isolate 934324 after 24 hrs by broth microdilution method; format: functional; details: isolate 934324, 24 h; summary of the method: as §5
Staphylococcus aureus [27] = assay: Antimicrobial activity against Staphylococcus aureus isolate 934335 after 24 hrs by broth microdilution method; format: functional; details: isolate 934335, 24 h; summary of the method: as §5
[28] = Mean residence time (0 to t) in Sprague-Dawley rat at 5 mg/kg, iv; format: ADME, organism-based; parameters: dose 5 mg/kg, route intravenous; details: in vivo
[29] = AUC (0 to t) in Sprague-Dawley rat at 5 mg/kg, iv; format: ADME, organism-based; parameters: dose 5 mg/kg, route intravenous; details: plasma
[30] = AUC (0 to infinity) in Sprague-Dawley rat at 5 mg/kg, iv; format: ADME, organism-based; parameters: time infinity, dose 5 mg/kg, route intravenous; details: plasma
[31] = Clearance in Sprague-Dawley rat at 5 mg/kg, iv; format: ADME, organism-based; parameters: dose 5 mg/kg, route intravenous; details: in vivo
[32] = Volume of distribution at steady state in Sprague-Dawley rat at 5 mg/kg, iv; format: ADME, organism-based; parameters: dose 5 mg/kg, route intravenous; details: in vivo, read-out: Vdss
[33] = Cmax in Sprague-Dawley rat at 25 mg/kg, po; format: ADME, organism-based; parameters: dose 25 mg/kg, route oral; details: in vivo
[34] = Tmax in Sprague-Dawley rat at 25 mg/kg, po; format: ADME, organism-based; parameters: dose 25 mg/kg, route oral; details: in vivo
[35] = Half life in Sprague-Dawley rat at 25 mg/kg, po; format: ADME, organism-based; parameters: dose 25 mg/kg, route oral; details: in vivo
[36] = AUC (0 to infinity) in Sprague-Dawley rat at 25 mg/kg, po; format: ADME, organism-based; parameters: dose 25 mg/kg, route oral, time infinity; details: plasma
[37] = Mean residence time (0 to t) in Sprague-Dawley rat at 25 mg/kg, po; format: ADME, organism-based; parameters: dose 25 mg/kg, route oral; details: in vivo
[38] = Oral bioavailability in Sprague-Dawley rat at 25 mg/kg; format: ADME, organism-based; details: in vivo
[39] = Stability of the compound in artificial gastric juice measured every 2 hrs for 12 hrs by HPLC analysis; format: ADME; details: simulated gi fluid
Staphylococcus aureus [40] = assay: Antimicrobial activity against Staphylococcus aureus MRSA08-12 in peritonitis mouse model administered intravenously as single dose; format: functional; details: MRSA08-12, iv
Staphylococcus aureus [41] = assay: Antimicrobial activity against Staphylococcus aureus MRSA08-12 in peritonitis mouse model assessed as mortality of host at 20 mg/kg, iv as single dose relative to control; format: functional; summary of the method: as §1

Compound: CCCC[C@H](CN(O)C=O)C(=O)N1CC=C[C@H]1C(=O)Nc1ccc(F)c[n+]1[O-]
- mortality at 10 mg/kg (Staphylococcus aureus [1]): 30%
- mortality at 5 mg/kg (Staphylococcus aureus [2]): 60%
- fraction unbound at 2 µM [3]: 0.467
- fraction unbound at 2 µM [4]: 0.467
- recovery at 2 µM [5]: 91.2%
- Activity (Mus musculus [6]): Non-toxic
- Activity (Mus musculus [7]): Non-toxic
- Activity (Mus musculus [8]): Non-toxic
- Activity (Mus musculus [9]): Non-toxic
- Activity (Mus musculus [10]): Non-toxic
- MIC (Staphylococcus aureus [11]): 0.5 µg/mL (≈ 1.27 µM)
- MIC [12]: 1 µg/mL (≈ 2.54 µM)
- MIC (Escherichia coli [13]): > 64 µg/mL
- MIC (Staphylococcus aureus [14]): 0.5 µg/mL (≈ 1.27 µM)
- MIC (Enterococcus faecium): 2 µg/mL (≈ 5.07 µM)
- MIC (Haemophilus influenzae): ≤ 0.06 µg/mL
- MIC (Streptococcus pneumoniae [15]): 0.5 µg/mL (≈ 1.27 µM)
- MIC (Streptococcus pneumoniae [16]): 1 µg/mL (≈ 2.54 µM)
- MIC (Escherichia coli [17]): 64 µg/mL (≈ 162 µM)
- MIC (Streptococcus pyogenes): 2 µg/mL (≈ 5.07 µM)
- MIC (Staphylococcus aureus [18]): 0.125 µg/mL (≈ 0.317 µM)
- MIC (Staphylococcus aureus [19]): 0.5 µg/mL (≈ 1.27 µM)
- MIC (Staphylococcus aureus [20]): 0.5 µg/mL (≈ 1.27 µM)
- MIC (Staphylococcus aureus [21]): 1 µg/mL (≈ 2.54 µM)
- MIC (Staphylococcus aureus [22]): 1 µg/mL (≈ 2.54 µM)
- MIC (Staphylococcus aureus [23]): 0.5 µg/mL (≈ 1.27 µM)
- MIC (Staphylococcus aureus [24]): 2 µg/mL (≈ 5.07 µM)
- MIC (Staphylococcus aureus [25]): 2 µg/mL (≈ 5.07 µM)
- MIC (Staphylococcus aureus [26]): 1 µg/mL (≈ 2.54 µM)
- MIC (Staphylococcus aureus [27]): 0.25 µg/mL (≈ 0.634 µM)
- MRT last [28]: 0.564 h
- AUC(0-t) [29]: 1950 ng·h/mL
- AUC(0-inf) [30]: 1960 ng·h/mL
- clearance [31]: 46.8 mL/min/kg
- Vd [32]: 1.72 L/kg
- Cmax [33]: 1390 ng/mL
- Tmax [34]: 0.688 h
- half-life [35]: 1.82 h
- AUC(0-inf) [36]: 3390 ng·h/mL
- MRT last [37]: 2.34 h
- bioavailability [38]: 34.6%
- Stability [39]: Stable
- ED50 (Staphylococcus aureus [40]): 6.25 mg/kg
- mortality at 20 mg/kg (Staphylococcus aureus [41]): 10%
